Assay results collected from several papers.
Lines come from different studies, so protocols differ. Converted amounts (≈) assume the structure as drawn.

`COc1cnc(OC)n2nc(NS(=O)(=O)c3c(OCC(F)F)cccc3C(F)(F)F)nc12` has an inhibition of 0.85% (HaCaT; cell growth or viability, CCK-8; 6.25 µM, 72 h).
The inhibition zone of `O=C/C=C/c1ccccc1` is reported as 8 mm (Bacillus subtilis; microbial growth, well diffusion; MTCC121; 1000 µg/mL, 18 h).
`N.N.[Cl][Pt][Cl]` has an IC50 of 6.3 µM (HaCaT; cell growth or viability, MTT; 72 h).
`C#Cc1ccc(C=NNC(=O)c2cc(Br)cc(Br)c2O)c(O)c1` has an MIC80 of 0.03 µg/mL (≈ 0.0685 µM) (Cryptococcus neoformans; microbial growth, broth dilution; pH 7.4).
The inhibition of `N.N.[Cl][Pt][Cl]` is reported as 100% (OCI-LY19; cell growth or viability, ATP luminescence; 10 µM, 72 h).
With `C#Cc1cccc(C=NNC(=O)c2ccc(Br)c(Br)c2)c1O` the MFC was 0.12 µg/mL (≈ 0.284 µM) (Cryptococcus neoformans; microbial killing).
`S=P1(c2ccccc2)CCCCC1` has an IC50 of greater than 100 µM (HaCaT; cell growth or viability, MTT; 72 h).
With `C#Cc1ccc(C(=O)NN=Cc2c(O)cccc2C#C)cc1` the MIC80 was 0.015 µg/mL (≈ 0.052 µM) (Cryptococcus neoformans; microbial growth, broth dilution; pH 7.4).
`CC[C@@]1(O)C(=O)OCc2c1cc1n(c2=O)Cc2cc3ccccc3nc2-1` gave an IC50 of 52.9 µM (SNB-19; cell growth or viability, SRB; 48 h).
With `CC[C@H](C)C[C@H](C)CCCCCCCCC(=O)N[C@H]1C[C@@H](O)[C@@H](NCCN)NC(=O)[C@@H]2[C@@H](O)CCN2C(=O)[C@H]([C@H](O)CCN)NC(=O)[C@H]([C@H](O)[C@@H](O)c2ccc(O)cc2)NC(=O)[C@@H]2C[C@@H](O)CN2C(=O)[C@H]([C@@H](C)O)NC1=O` the MFC was 0.5 µg/mL (≈ 0.457 µM) (Nakaseomyces glabratus; microbial killing, broth dilution; ATCC15126; 48 h).
For `C#Cc1cccc(O)c1C=NNC(=O)c1ccc(COC)cc1`, the MIC80 was 0.06 µg/mL (≈ 0.195 µM) (Cryptococcus neoformans; microbial growth, broth dilution; pH 7.4).
For `O=C1CCP(c2ccccc2)CC1`, the IC50 was 73.3 µM (HaCaT; cell growth or viability, MTT; 72 h).
